In the array DNA melting data of Ke et al. (doi:10.1101/2024.01.08.574731):

Assays:
[1] = melting temperature; fluorescence melt of hairpins on a sequencing array, two-state fit, raised by 9.35 °C to match UV melts; details: sodium 0.088 M
Method in brief: (§1)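 Two-state fits, bootstrapped, provided melting temperature and folding enthalpy from Cy3 fluorescence normalised to pre-quench Cy3 and to control constructs. Library hairpins with annealed Cy3 and quencher oligos were imaged on a sequenced MiSeq flow cell in 50 mM Na-HEPES pH 8.0, 25 mM NaCl, at 2.5 °C intervals up to 60 °C. Four replicates were combined with inverse-variance weighting. A 9.35 °C upward shift was applied to fitted temperatures to match UV melts.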

[2] = folding enthalpy; higher = less favourable; fluorescence melt of hairpins on a sequencing array, two-state fit; details: sodium 0.088 M
Method in brief: as §1

| Sequence | Tm [1] [°C] | folding enthalpy [2] [kcal/mol] |
| --- | --- | --- |
| GCATTGGAAACAATGC ((((((....)))))) | 57.7 | -39.4 |
| GCATTGGGAAACTAATGC (((((.(....).))))) | 46.7 | -32.6 |
| GCATTTGGAAACAAATGC (((((((....))))))) | 60 | -46.7 |
| GCATTTGGAAACAGATGC ((((.((....)).)))) | 44 | -33.4 |
| GCCAAACGAAAGTTAGGC (((.(((....))).))) | 54.9 | -29.5 |
| GCCAAATCGAAAGATGGC (((..(((....)))))) | 47.4 | -27.2 |
| GCCAACCGAAAGGTCGGC (((.(((....))).))) | 59.4 | -40.2 |
| GCCAACCGAAAGGTGGC (((.(((....)))))) | 67.4 | -22.9 |
| GCCAACGAAAGTTCCGGC ((((((....)))..))) | 36.3 | -20.6 |
| GCCAACGAAAGTTCGGGC ((((((....)))..))) | 43.8 | -30 |
| GCCAACGAAAGTTGGGGC ((((((....)))..))) | 65.4 | -15.3 |
| GCCAACGAAAGTTTCGGC ((((((....)))..))) | 39 | -18.4 |
| GCCAACGAAAGTTTGGC ((((((....))).))) | 54.6 | -34.1 |
| GCCAACGCGAAAGCGGGC (((..(((....)))))) | 63.4 | -16.4 |
| GCCAACGGAAACGTTAGC ((.((((....)))).)) | 40 | -23.6 |
| GCCAAGCGAAAGCACGGC (((..((....))..))) | 57.4 | -30.4 |
| GCCAAGCGAAAGCATAGC ((.(.((....)).).)) | 30.7 | -12.9 |
| GCCAAGCGAAAGCATCGC ((.(.((....)).).)) | 31.2 | -6.8 |
| GCCAAGCGAAAGCCTTGC ((.(.((....)).).)) | 33.9 | -13.6 |
| GCCAAGCGAAAGCGTAGC ((.(.((....)).).)) | 47.5 | -13.3 |
| GCCAAGCGAAAGCGTCGC ((.(.((....)).).)) | 45.5 | -12.9 |
| GCCAAGCGAAAGCTAAGC ((..(((....)))..)) | 37.6 | -14.4 |
| GCCAAGCGAAAGCTACGC ((..(((....)))..)) | 34.7 | -11 |

| Sequence | Tm [1] [°C] | folding enthalpy [2] [kcal/mol] |
| --- | --- | --- |
| GCCAAGCGAAAGCTGCGC ((..(((....)))..)) | 51.6 | -20.8 |
| GCCAAGCGAAAGCTGTGC ((..(((....)))..)) | 46.4 | -17.4 |
| GCCAAGGGAAACCTCGGC (((.(((....))).))) | 46 | -29.2 |
| GCCAAGGGAAACCTTGAC (.(((((....))))).) | 39.6 | -20.6 |
| GCCAAGTCGAAAGACGGC (((..(((....)))))) | 52.7 | -25.6 |
| GCCAATCGAAAGATGGC (((.(((....)))))) | 55.4 | -35.5 |
| GCCACACGAAAGTGAGGC (((.(((....))).))) | 66.2 | -35.8 |
| GCCACAGCGAAAGCTGGC (((..(((....)))))) | 51.9 | -12.5 |
| GCCACAGGAAACCATGGC ((((..(....)..)))) | 33.3 | -22.8 |
| GCCACAGGAAACTGTAGC ((.((((....)))).)) | 39.4 | -24.3 |
| GCCACAGGAAACTGTGAC (.(((((....))))).) | 46 | -15.9 |
| GCCACCGAAAGGTAGGC ((((((....))).))) | 62.7 | -32.2 |
| GCCACCGAAAGGTCCGGC ((((((....)))..))) | 46.8 | -17 |
| GCCACCGGAAACAGCGGC (((.(.(....).).))) | 32.5 | -16.9 |
| GCCACGACGAAAGTCGGC (((..(((....)))))) | 44.1 | -10.2 |
| GCCACGCGAAAGCCCGGC (((..((....))..))) | 43.7 | -18.5 |
| GCCACGCGAAAGCGACGC ((..(((....)))..)) | 39.8 | -11.8 |
| GCCACGCGAAAGCGCCGC ((..(((....)))..)) | 29.1 | -8.83 |
| GCCACGCGAAAGCGCTGC ((..(((....)))..)) | 37.4 | -11 |
| GCCACGCGAAAGCTTGGC ((((.((....)).)))) | 66 | -35.5 |
| GCCACGGGAAACCGCGGC (((.(((....))).))) | 59.1 | -44.5 |
| GCCACGTCGAAAGACGGC (((..(((....)))))) | 49.5 | -10.8 |
| GCCACTCGAAAGAGCGGC (((.(((....))).))) | 61.3 | -46.9 |

| Sequence | Tm [1] [°C] | folding enthalpy [2] [kcal/mol] |
| --- | --- | --- |
| GCCACTCGAAAGAGGGC (((.(((....)))))) | 54.7 | -24.3 |
| GCCACTGGAAACGGTGGC (((((.(....).))))) | 58.6 | -50.6 |
| GCCAGAGGAAACTCTAGC ((.((((....)))).)) | 34.1 | -17.3 |
| GCCAGCGAAAGCTAGGGC ((((((....)))..))) | 52.7 | -31.6 |
| GCCAGCGGAAACGTTGGC ((((.((....)).)))) | 59.4 | -38.9 |
| GCCAGCTCGAAAGAGGGC (((..(((....)))))) | 45 | -24.5 |
| GCCAGGCGAAAGCCAAGC ((..(((....)))..)) | 44.8 | -13.3 |
| GCCAGGCGAAAGCCTAGC ((.((((....)))).)) | 51.4 | -15.7 |
| GCCAGGCGAAAGCCTTGC ((.((((....)))).)) | 56.9 | -20 |
| GCCAGGCGAAAGCGAGGC (((..((....))..))) | 59.4 | -21.1 |
| GCCAGGCGAAAGCGTCGC ((.(.((....)).).)) | 40.7 | -8.31 |
| GCCAGGGCGAAAGCCGGC (((..(((....)))))) | 63.3 | -17.1 |
| GCCAGTGGAAACACTAGC ((.((((....)))).)) | 39.9 | -21.9 |
| GCCATAGAAATATGGC ((((((....)))))) | 53.5 | -36.4 |
| GCCATCCGAAAGGAGGC (((.(((....)))))) | 57.6 | -22.8 |
| GCCATCCGAAAGGAGGGC (((.(((....))).))) | 67.2 | -44 |
| GCCATCGAAAGATATGGC ((((((....)))..))) | 46.6 | -32 |
| GCCATCGAAAGATGAGGC ((((((....)))..))) | 46.3 | -18.8 |
| GCCATCGAAAGATTAGGC ((((((....)))..))) | 43.4 | -30.7 |
| GCCATGAAAATGGC (((((....))))) | 60.6 | -28.1 |
| GCCATGCGAAAGCAAAGC ((..(((....)))..)) | 32.2 | -11.5 |
| GCCATGCGAAAGCAGAGC ((..(((....)))..)) | 44.6 | -17.9 |
| GCCATGCGAAAGCATAGC ((.((((....)))).)) | 51.6 | -17 |

| Sequence | Tm [1] [°C] | folding enthalpy [2] [kcal/mol] |
| --- | --- | --- |
| GCCATGCGAAAGCCAGGC (((..((....))..))) | 55.4 | -21 |
| GCCATGCGAAAGCCTGGC ((((.((....)).)))) | 62.8 | -31.2 |
| GCCATGCGAAAGCCTTGC ((.(.((....)).).)) | 26.6 | -10 |
| GCCATGCGAAAGCGTCGC ((.(.((....)).).)) | 48 | -12.7 |
| GCCATGGCGAAAGCCGGC (((..(((....)))))) | 62 | -16.2 |
| GCCATTCGAAAGAAAGGC (((.(((....))).))) | 49.3 | -37 |
| GCCATTGCGAAAGCAGGC (((..(((....)))))) | 51.4 | -19.1 |
| GCCATTGGAAACAATAGC ((.((((....)))).)) | 33.1 | -13.7 |
| GCCATTGGAAACGATGGC (((((.(....).))))) | 54.1 | -45.8 |
| GCCCAACCGAAAGGTGGC (((..(((....)))))) | 51.6 | -18.8 |
| GCCCAACGAAAGTTGGC (((.(((....)))))) | 57.1 | -12.8 |
| GCCCAAGGAAACCTGGGC (((((.(....).))))) | 54.1 | -43.8 |
| GCCCAATCGAAAGATGGC (((..(((....)))))) | 43.3 | -24.9 |
| GCCCACGAAAGTGATGGC ((((((....)))..))) | 50.6 | -29.4 |
| GCCCACGAAAGTGCGGGC ((((((....)))..))) | 55 | -28.4 |
| GCCCACGAAAGTGTGGC ((((((....))).))) | 62.4 | -30.2 |
| GCCCACGAAAGTGTGGGC ((((((....)))..))) | 68 | -31.5 |
| GCCCACGAAAGTGTTGGC ((((((....)))..))) | 49 | -20.4 |
| GCCCACGGAAACATGGGC (((((.(....).))))) | 50.7 | -30.8 |
| GCCCACGGAAACGTGAGC ((.((((....)))).)) | 50.9 | -27.2 |
| GCCCAGAAATGGGC (((((....))))) | 63.1 | -33.9 |
| GCCCAGACGAAAGTCGGC (((..(((....)))))) | 49.6 | -15.7 |
